Source: ChEMBL document CHEMBL4513216, “Probing the Open Global Health Chemical Diversity Library for Multistage-Active Starting Points for Next-Generation Antimalarials” (ACS Infect Dis, 2020)

assay: Toxicity liver stage against HepG2, at 10uM; format: cell-based; set-up: test concentration 10 uM, cell line HepG2-A16-CD81EGFP; conditions: human, HepG2-A16-CD81EGFP cells; read-out: INHIBITION
Method in brief: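 Uninfected HepG2-A16-CD81EGFP cells, 3 × 10^3 per well, 1536-well, plated on prespotted compound at 10 μM final, parasite-free screening media added to match infected plates; puromycin 10 μM positive, DMSO 0.5% negative; run in parallel with 48 h PbLuc assay at 37 °C, 5% CO2; viability by CellTiter-Glo luminescence, normalized to controls.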

Point of comparison: `Cc1cc(C)c(CNCC(O)c2ccc(F)c(F)c2)c(C)c1` (stereo not drawn), cytotoxicity at 10 µM 6.59%. Against it:
- CCC1CCc2c(c3ccccc3[nH]c2=O)O1 (stereo not drawn) — lower, -1.1%
- COc1ccc(CN2C[C@@H](F)[C@@H](OCc3nc4ccccc4[nH]3)C2)cn1 — lower, -2.59%
- CC(C)(C)c1coc([C@@H]2COCCN2Cc2c[nH]c3ccccc23)n1 — lower, -1.23%
- Cc1cc(C(=O)N2CCOC[C@H](Oc3cnccn3)C2)c(C(F)(F)F)o1 — lower, -1.13%
- CN(C)CCNc1c(-c2ccccc2)c(=O)c1=O — lower, -9.11%
- Cc1ccc(Nc2cc(N3CCN(S(C)(=O)=O)CC3)nc(C)n2)cc1 — higher, 6.91%
- COCCn1ccc2ccc(C(=O)O)cc21 — lower, -9.13%
- Cc1cccc(C(=O)N2CCCSCC2CN2CCCC2)c1 (stereo not drawn) — higher, 8.77%
- O=C1CCC2(CCCN(C(=O)Cc3cccs3)C2)N1 (stereo not drawn) — lower, 3.76%
- CN(C)C(=O)CN1CCC2(CCN(C(=O)N(C)C)CC2)C1=O — lower, 0.611%
- O=C(N1CCOCC1)N1CC[C@H]2[C@@H]1CCC(=O)N2c1ccccc1 — lower, 6.53%
- Cc1cc(CN2CCC3(CC2)COC(COc2ccccn2)C3)no1 (stereo not drawn) — lower, 5.8%
- COCCNC(=O)CSCc1nc(O)c2cc(C(C)C)sc2n1 — lower, -3.46%
- Cc1ccc(Sc2ccc(N3CCCC(C(=O)O)C3)nn2)cc1 (stereo not drawn) — lower, -8.71%
- COCCCN1C(=O)CC(N2CCN(c3ccc(F)cc3)CC2)C1=O (stereo not drawn) — lower, 2.57%
- CCOC(=O)CC(c1ccc(OC)c(OC)c1)c1c(O)n[nH]c1C (stereo not drawn) — lower, 1.64%
- Cc1cc(C)c2c(c1)C1(CC(=O)Nc3c1cnn3C(C)C)C(=O)N2 (stereo not drawn) — lower, -2.51%
- COC(=O)CNC(=O)CSCc1nc(O)c2cc(C(C)C)sc2n1 — higher, 7.72%
- COc1cccc2ccn(CCC(=O)N3CCCC(C(=O)O)C3)c12 (stereo not drawn) — lower, -9.42%
- Cc1cccn2c(=O)cc(OC(=O)c3ccccc3)nc12 — lower, 0.64%
- Cc1nc(C)n(CC2CN(c3ncccn3)Cc3nccn3C2)n1 (stereo not drawn) — lower, -8.5%
- Cn1cc(CN2CC3(CCN(C(=O)c4ccoc4)C3)C2)cn1 — lower, -8.45%
- COCC1CC2(CCN(C(=O)c3ccc(OC)c(Cl)c3)CC2)CO1 (stereo not drawn) — higher, 15.4%
- COC(=O)Cn1ccc(=O)c2ccc(OC)cc21 — lower, -20.7%
- CC(=O)N1CCOCC(Cc2ccc3c(ccn3C)c2)C1 (stereo not drawn) — lower, 4.3%
- Nc1ncnc2nc(C3CCN(C(=O)Cc4ccc(F)cc4)C3)ccc12 (stereo not drawn) — lower, 1.76%
- CC(C)c1ncc(CN2CCCC2c2[nH]ncc2C(=O)N(C)C)cn1 (stereo not drawn) — lower, 0.974%
- CC(=O)NCc1nccnc1C1CCN(C(=O)c2cc[nH]n2)CC1 — lower, -6.74%
- O=C(Nc1nncs1)c1ccc(O)nc1 — lower, -6.37%
- CC(C1CC1)N(C(=O)CNc1ccc(C#N)cc1)C1CC1 (stereo not drawn) — lower, -5.28%
- O=C(NCc1ccnc(OCC(F)(F)F)c1)NCC1CCCO1 (stereo not drawn) — lower, -4.05%
- Cc1ccc(C2CN(CCCS(=O)(=O)C(C)C)CCO2)c(C)c1 (stereo not drawn) — lower, -2.36%
- N#Cc1cn(C2CC2)c(=O)n(Cc2noc(-c3ccsc3)n2)c1=O — lower, 0.836%
- OC(CNCCc1nnc2ccccn12)c1ccc2c(c1)OCO2 (stereo not drawn) — lower, 4.06%
- Cc1csc(C(C)(C)NCCCS(C)(=O)=O)n1 — lower, 6.11%
- Cc1nc(C(C)C)sc1C(C)N(C)C(=O)c1ccc(=O)n(C)n1 (stereo not drawn) — lower, -1.94%
- CC(C)CCc1noc(CN2CCCC(CNS(N)(=O)=O)C2)n1 (stereo not drawn) — lower, 2.48%
- NC(=O)C(NC(=O)COCCc1ccccc1)c1ccccc1F (stereo not drawn) — lower, -11%
- O=C(NCCN1CCOCC1)NCc1ccccc1-n1cccn1 — lower, -6.32%
- CC(C)(C)S(=O)(=O)CCNC(=O)c1ccc2cc[nH]c2c1 — lower, -2.61%
- O=C(c1ccc2c(c1)CCC2)N1CCCCC1C1OCCO1 (stereo not drawn) — lower, 0.197%
- CC(=O)N1CCN(C(=O)c2c(Cl)c3ccccc3n2C)CC1 — higher, 12.5%
- Cc1ncncc1C(=O)N1CCCC(n2ccnc2C)C1 (stereo not drawn) — lower, -2.17%
- O=C(CN1CCS(=O)(=O)CC1)NCc1cccc(Br)c1 — lower, 6.32%
- C[S+]([O-])c1nncn1CCc1ccccc1 (stereo not drawn) — lower, -12.6%
- Cc1ccc(N(C)C2CCN(C(=O)c3n[nH]c4c3CCC4)CC2)nn1 — higher, 8%
- Cc1ccc(Br)cc1C(=O)Nc1cc(C(N)=O)n(C)c1 — lower, 1.41%
- CC(C)OCc1noc(C2CC=CC2)n1 — higher, 16.5%
- CN(C)CC1CN(Cc2c(Cl)ccc3cccnc23)CCO1 (stereo not drawn) — lower, 4.2%
- c1cc(CN2CCCC2)ccc1CNc1cncc2nnnn12 — lower, 3.99%
- CN(C)Cc1nc(C2(NC(=O)Nc3ccccc3)CCCC2)no1 — lower, -0.871%
- O=S(=O)(NC1CCC2(CC1)OCCO2)c1ccccc1Br — lower, -9.01%
- COCCNC(=O)N1CC(Cc2ccccc2F)C1 — lower, -6.4%
- COc1ccc(OC)c(CCNc2ncc(S(N)(=O)=O)s2)c1 — lower, 3.75%
- Cc1cc(CN(C)Cc2cc3c(cc2OC(F)F)OCO3)on1 — lower, 0.658%
- COc1ccc(OCC(=O)NC(C)c2ccc(F)cc2)c(C(=O)O)c1 (stereo not drawn) — lower, 2.89%
- O=S(=O)(CCN1CCOC(Cn2cncn2)C1)c1ccccc1 (stereo not drawn) — lower, -9.78%
- O=C(CCc1ccccc1)Nc1ncccc1OC(F)F — lower, -3.45%
- CSC(C)C(=O)NCCCc1cc(N)n(-c2ccccc2)n1 (stereo not drawn) — lower, 3.25%
- CC(C)OCCOCc1cccc(NC(=O)NCCn2ccnc2)c1 — lower, -4.63%
- CCOCCC(=O)Nc1cccc(Oc2ccccn2)c1 — higher, 8.32%
- CN(Cc1cnn(C)c1)C(=O)c1ccc(=O)n(C)n1 — lower, -7.87%
- C[C@@H](CO)Nc1nccc(-c2cnc3sc(Cl)cn3c2=O)n1 — lower, 2.52%
- CO[C@H]1C[C@@H](O)C12CCN(C(=O)NCc1ccco1)CC2 — lower, -2.04%
- Nc1nccc(-c2cccc3ccnn23)n1 — lower, -3.81%
- CCC(C(=O)NC1CCN(S(C)(=O)=O)CC1)n1cccn1 (stereo not drawn) — lower, -2.42%
- O=C(c1ccccc1)C1CCN(C(=O)CC2COCCN2)CC1 (stereo not drawn) — lower, -163%
- O=C(CN1CCCCCC1)NCc1ccc2[nH]c(=O)[nH]c2c1 — lower, -2.86%
- COCc1cc(N2C[C@@H](C)[C@](O)(C3CC3)C2)ncn1 — lower, 3.73%
- O=C(CCCN1CCCCC1)NC(C(=O)O)c1cccc(F)c1 (stereo not drawn) — lower, 1.91%
- O=C(NC1CC1)c1ccnc(-c2cc(NCCO)nc3[nH]ccc23)c1 — lower, 5.61%
- CC(=O)N1CCCN(c2nccc(-c3c(C)nn(C)c3C)n2)CC1 — higher, 9.21%
- COc1cccc2c(=O)n(Cc3cccnc3)cnc12 — lower, -7.85%
- CSCCN1CCC(NC(=O)OC(C)(C)C)CC1 — higher, 12.3%
- CC(C)c1cc(NC(=O)c2ccncc2)[nH]n1 — lower, -0.396%
- O=C(CCN1CCN(c2ccc3nncn3n2)CC1)N1CCCCC1 — lower, -6.73%
- COC(=O)C(NC(=O)C1CCC1)c1cc(F)ccc1F (stereo not drawn) — lower, 5.54%
- COc1ccc(C(=O)N(C)Cc2c(C)noc2C)cn1 — lower, -12.9%
- O=C(NCCn1nc2ccccn2c1=O)c1sccc1-c1ccccc1 — lower, -12.7%
- Cn1nc2c(cc1=O)CN(Cc1nc(-c3ccccn3)no1)CC2 — lower, -3.51%
- CN(Cc1noc(C2CC2)n1)C1CCN(Cc2ccc(F)c(F)c2)C1 (stereo not drawn) — lower, -0.279%
- Cc1csc(CNCc2c(C)nn(C)c2N2CCOCC2)n1 — lower, -9.07%
- Cn1ncc2c(=O)[nH]c(CN3CCCC3c3ccsc3)nc21 (stereo not drawn) — lower, -18%
- Cc1nc(C)n(C2CCCN(C(=O)c3sccc3C)C2)n1 (stereo not drawn) — lower, -8.93%
- Cc1csc(N2CCCN(C(=O)c3c(C)noc3C)CC2)n1 — lower, -10.6%
- Cc1cc(OCC(=O)N2CCCC(c3nccs3)C2)no1 (stereo not drawn) — lower, 0.953%
- CCOCCN1CCN(CC(=O)N2CCC2)CC1CC (stereo not drawn) — lower, -2.15%
- CCc1n[nH]c(C2CN(C(=O)c3ncoc3CC)CCO2)n1 (stereo not drawn) — lower, 0.567%
- Cn1ccc(C(=O)NCc2ccc(CN3CCCCC3)cc2)cc1=O — lower, -12.4%
- CCc1nc(C)c(C(=O)NCCN2CCCC2)s1 — lower, 1.94%
- CS(=O)(=O)N1CCC(NC(=O)COc2ccccc2Cl)CC1 — lower, -1.99%
- COc1ncccc1NC(=O)NC1CCCN(c2ncccn2)C1 (stereo not drawn) — lower, -28.8%
- CN(CC(=O)N1CCCCC1c1nc(C(C)(C)C)cs1)C1CC1 (stereo not drawn) — lower, -2.77%
- COc1cccc(CN2CCCC2Cn2nc(C)nc2C)c1 (stereo not drawn) — lower, 0.665%
- c1ccc(-c2nc(CNCCn3cccn3)cs2)cc1 — lower, -1.56%
- CSC(C)C(=O)N1CCCN(Cc2cnn(C(C)C)c2)CC1 (stereo not drawn) — lower, -6.29%
- CC(NC(=O)N(C)CCCOc1ccc(F)cc1)c1nncn1C (stereo not drawn) — lower, 2.48%
- Cc1cnn(CC2CCCCN2CC(=O)Nc2c(C)n[nH]c2C)c1 (stereo not drawn) — lower, 1.8%
- COc1ccc(C(=O)N2CCC(Nc3ccc(C)nn3)CC2)c(F)c1 — lower, 1.15%
- Cc1ccc(CN2CCCC3(CCC(=O)N3)CC2)s1 (stereo not drawn) — lower, -5.84%
- O=C(O)[C@]12CCCN(Cc3ccncc3)C[C@H]1CN(c1ncccn1)C2 — lower, 2.59%
- CCN1CC[C@@]2(C(=O)N3CCOCC3)CCN(C(=O)NC)CC[C@@H]12 — lower, -12.7%
- COc1ncnc2c1CCN(Cc1nccs1)CC2 — higher, 8.73%
- Cn1cc(CN2CC[C@H]3O[C@H](C(=O)NCc4ccco4)CC[C@H]32)cn1 — lower, -1.85%
- Cc1ncsc1CN1CCO[C@H]2[C@H](Oc3ccccn3)CC[C@@H]21 — lower, -0.762%
- CC(=O)N1CCC2(CCN(Cc3ccccn3)C2=O)C1 (stereo not drawn) — lower, 0.0869%
- Cc1nn(C)c(N(C)C)c1CNC1CCc2c(F)cccc21 (stereo not drawn) — lower, -5.87%
- CC(C)[C@H](N)C(=O)N1CCSc2ccccc2C1 — lower, -5.53%
- CC(C)C(=O)N1CC[C@@H]2[C@H](CC1)N(Cc1cccnc1)CCS2(=O)=O — lower, -7.77%
- CCCS(=O)(=O)N1C[C@@H]2C[C@H](C(=O)N3CCOCC3)[C@H](C1)O2 — lower, -1.95%
- Cc1ccc(-n2cc3[nH]c(=O)[nH]n3c2=O)cc1 — lower, 1.22%
- CC(=O)Nc1c(C)noc1C=Cc1ccc(S(=O)(=O)N2CCCC2)cc1 — lower, 0.931%
